High-throughput results deposited in PubChem BioAssay by several laboratories.
The list is not random: actives were taken first. Their share in the collection is about 4.1%.
KCC2 mod = modulators of human KCC2 chloride dependent transport; Q9H2X9; KCC2 cells, thallium flux FluoZin-2 fluorescence; B-score of Tl+ flux slope (higher = more flux/activation; lower = inhibition) at 10 µM; 190,000 tested, 2.2% active; AID 1456;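 active = thallium flux slope and its plate-corrected score both differing from the plate sample mean at a set confidence after two filtering rounds, in either direction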;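 note: slope of fluorescence scaled to starting intensity during 10 to 20 s after thallium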
KCNQ1 block = human KCNQ1 channel inhibition; P51787; CHO-K1 KCNQ1, FluxOR thallium flux fluorescence; hits give high values; B-score at 10 µM; 310,000 tested, 1.3% active; AID 2642;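 active = compounds whose thallium flux B-score, printed positive for inhibition, exceeds three library SD while starting fluorescence stays within three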;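 note: channel opened by potassium depolarization with thallium stimulus after 20 min compound exposure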
Target sequence (P51787 whole entry, looked up): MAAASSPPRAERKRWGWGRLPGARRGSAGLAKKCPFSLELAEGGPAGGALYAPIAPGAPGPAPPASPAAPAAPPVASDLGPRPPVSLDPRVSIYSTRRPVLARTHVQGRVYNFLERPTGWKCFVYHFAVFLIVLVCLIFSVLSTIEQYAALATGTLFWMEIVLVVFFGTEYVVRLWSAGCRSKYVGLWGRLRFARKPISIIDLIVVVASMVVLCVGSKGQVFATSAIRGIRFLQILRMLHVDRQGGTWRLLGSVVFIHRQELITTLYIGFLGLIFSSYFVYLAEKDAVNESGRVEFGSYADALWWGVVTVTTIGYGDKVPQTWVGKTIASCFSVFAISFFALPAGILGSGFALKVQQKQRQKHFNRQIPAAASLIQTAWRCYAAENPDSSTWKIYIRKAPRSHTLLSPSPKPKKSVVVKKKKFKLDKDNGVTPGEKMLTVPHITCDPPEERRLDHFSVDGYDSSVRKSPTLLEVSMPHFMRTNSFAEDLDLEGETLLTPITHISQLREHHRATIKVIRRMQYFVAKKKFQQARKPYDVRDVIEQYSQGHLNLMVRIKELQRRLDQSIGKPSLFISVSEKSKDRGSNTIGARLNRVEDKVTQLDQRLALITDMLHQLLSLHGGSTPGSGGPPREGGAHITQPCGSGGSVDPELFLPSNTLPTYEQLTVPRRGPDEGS
KCNQ1 act = human KCNQ1 channel potentiation or activation; P51787; B-score at 10 µM; AID 2648; 310,000 tested, 0.35% active; CHO-K1 KCNQ1, thallium flux FluxOR fluorescence; hits give high values;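 active = fluorescence ratio B-score, a plate-corrected score, at least three library SD, with initial intensity B-score within 5 SD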
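Assay system: stable KCNQ1 CHO-K1 line; medium: assay buffer, equal DMSO in all wells; timing: 90 min dye loading and 20 min compound exposure, both at room temperature; technique: kinetic FluxOR thallium fluorescence, 10-s 1-Hz baseline, 110-s post-stimulus read; read-out basis: B score of baseline-normalized fluorescence ratio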
hERG protect = compounds protecting human hERG from proarrhythmic drug block; Q12809; CHO-hERG, FluxOR thallium flux, dofetilide IC70 present; activation (rescue from dofetilide block), less the hit threshold, % at 10 µM; 310,000 tested, 0.51% active; AID 1511;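 active = activation above the mean of controls blocked by dofetilide plus 5 SD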;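 note: thallium influx through hERG after potassium depolarization seen as dye fluorescence rise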
KCNK3 block = human KCNK3 channel inhibition, primary screen. O14649. CHO-KCNK3 thallium flux, FluxOR fluorescence; hits give low values. B-score at 10 µM. 340,000 tested, 0.84% active. AID 602410;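 active = B-score under library mean minus 4 SD, starting fluorescence ratio at most library mean plus 5 SD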;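 note: more negative B-score means stronger inhibition of thallium flux through KCNK3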
KCNK9 block = inhibitors of human KCNK9 two-pore domain potassium channel | HEK293 KCNK9, FluxOR thallium flux fluorescence; hits give low values | B-score at 10 µM | 310,000 tested, 1.2% active | AID 488922;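 active = ratio B-score over 3 SD below the library mean, with starting fluorescence within 5 SD of its mean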;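 note: negative B-score means less thallium flux so channel inhibition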
KCC2 secondary = KCC2 (human) modulation, secondary assay; shares compounds with KCC2 mod; HEK293-KCC2, thallium flux, FluoZin2 fluorescence; hits give high values; normalised thallium flux (F/F0 slope) at 10 µM; 3,700 tested, 15% active;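 active = thallium flux slope above the same plate's solvent-only control mean plus 3 SD; inconclusive = the two replicate wells disagree; inactive = no significant difference from solvent-only control wells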
KCC2 bumet counter = bumetanide-insensitive thallium flux in KCC2 cells with ouabain, counter-screen. shares compounds with KCC2 mod. HEK293-KCC2 + bumetanide/ouabain, thallium flux FluoZin2; hits give high values. normalized thallium flux at 10 µM. 3,700 tested, 49% active. AID 1714;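 active = thallium entry rate above the same plate's blocked-transporter control wells by more than 3 SD; inconclusive = the two repeat wells disagree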;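 note: raw slope of fluorescence over initial fluorescence between 10 and 20 s after thallium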
KCC2 secondary2 = KCC2 (human) modulation, second secondary assay. shares compounds with KCC2 mod. HEK293-KCC2, thallium flux FluoZin2 fluorescence; actives lie on both sides; F/F0 rise rate, 10–20 s post-thallium. normalized thallium flux at 10 µM. 3,700 tested, 23% active. AID 1715;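 active = thallium flux slope more than 3 SD above or below the plate's solvent-only control mean, mostly below; inconclusive = the two repeat wells disagreed; inactive = no significant shift from solvent-only controls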
HEK counter1 = counter-screen for KCC2 modulators: effect in parental HEK293 cells; shares compounds with KCC2 mod; thallium flux FluoZin2, ouabain; baseline-ratio fluorescence slope, 10–20 s after thallium; thallium flux rate (normalised fluorescence) at 10 µM; 3,700 tested, 46% active; AID 1716;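 active = thallium flux rate significantly above the same plate's solvent-only control wells, beyond their mean plus 3 SD; inconclusive = the two replicate wells gave conflicting results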
KCC2 ouabain = modulates human KCC2 on retest with ouabain; shares compounds with KCC2 mod; 3,700 tested, 48% active; AID 1717; raw Tl+ flux slope (below DMSO = inhibition, above = activation) at 10 µM; HEK293-KCC2, thallium flux FluoZin2 fluorescence; bidirectional: low = inhibitor, high = activator;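 active = thallium flux slope beyond 3 SD from same-plate DMSO control mean in most replicates, usually higher, sometimes lower; inconclusive = repeat tests gave conflicting results; inactive = no significant difference from controls in most replicates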;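 note: slope of initial-normalized fluorescence between seconds 10 and 20 after thallium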
HEK counter2 = parental HEK flux effect, counter-screen 2; thallium flux slope at 10 µM; HEK293 parental, thallium flux FluoZin-2 fluorescence slope; shares compounds with KCC2 mod; 3,700 tested, 33% active;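 active = thallium flux slope above the same plate's solvent-control mean plus 3 SD in both duplicate wells; inconclusive = duplicate wells that disagreed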;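 note: run without ouabain in cells lacking the KCC2 cotransporter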
Of the large screens only hits and unclear results are named; the others gave an inactive call (follow-up assays come after a bar, where shown).

CSCCC(NC(=O)COc1ccccc1)C(=O)N1CCCC(C(F)(F)F)C1 (stereo not given)	none (no result: KCC2 mod)
CCOC(=O)N1CCN(C(=O)c2ccccc2NC(=O)COc2ccccc2C)CC1	KCC2 mod -3.3 | KCC2 secondary inactive | KCC2 bumet counter inactive | KCC2 secondary2 0.0249 | HEK counter1 inactive | KCC2 ouabain inactive | HEK counter2 inactive
CC(=O)n1c(=O)oc2ccccc21	none (no result: KCC2 mod)
CC1CCCCN1S(=O)(=O)c1ccc(C(=O)Nc2sccc2C(N)=O)cc1 (stereo not given)	KCC2 mod -3.95 | KCC2 secondary inactive | KCC2 bumet counter inactive | KCC2 secondary2 inactive | HEK counter1 inactive | KCC2 ouabain inactive | HEK counter2 inactive
CCCCN1CC(C)(C)Oc2cccc(F)c2S1(=O)=O	none (no result: KCC2 mod, KCNQ1 block, KCNQ1 act, hERG protect, KCNK9 block)
COc1ccc(NC(=O)Cn2c(=O)sc3ccccc32)c(OC)c1	KCC2 mod -2.94 | KCC2 secondary inactive | KCC2 bumet counter inactive | KCC2 secondary2 inactive | HEK counter1 inconclusive | KCC2 ouabain inactive | HEK counter2 inactive
CCn1c(=O)c2cc(C(=O)N(C)c3ccc(OC)cc3OC)sc2c2ccccc21	none
CC/C(Cc1ccccc1)=N/NC(=O)c1cccc(Br)c1	KCC2 mod 9.2 | KCC2 secondary inactive | KCC2 bumet counter 0.01 | KCC2 secondary2 inactive | HEK counter1 0.016 | KCC2 ouabain inactive | HEK counter2 0.015
Cc1cc(=O)oc2cc(OCC(=O)N3CCOCC3)c(Cl)cc12	none (no result: KCC2 mod, KCNQ1 block, KCNQ1 act, hERG protect, KCNK9 block)
O=C(COC(=O)CNC(=O)c1ccccc1)Nc1ccc(F)c([N+](=O)[O-])c1	none
Cc1ccc2c(Cl)cc(Cl)c(OCC(=O)Nc3cccc(S(=O)(=O)N(C)C)c3)c2n1	KCC2 mod 7.87 | KCC2 secondary inactive | KCC2 bumet counter 0.0187 | KCC2 secondary2 inactive | HEK counter1 0.0143 | KCC2 ouabain 0.03 | HEK counter2 inconclusive
Cc1ccc(C)n1NC(=O)c1ccccc1	KCC2 mod -5.84 | KCC2 secondary inactive | KCC2 bumet counter inconclusive | KCC2 secondary2 inactive | HEK counter1 inactive | KCC2 ouabain inactive | HEK counter2 inactive
CC1(C)COCN1S(=O)(=O)c1ccc(C(=O)Nc2nnc(-c3ccc(Cl)s3)o2)cc1	KCC2 mod 14.5 (no result: KCNK3 block) | KCC2 secondary inconclusive | KCC2 bumet counter 0.0397 | KCC2 secondary2 inactive | HEK counter1 inconclusive | KCC2 ouabain 0.0353 | HEK counter2 inactive
O=S(=O)(CCNCc1ccco1)NC1CCCCC1	none (no result: KCC2 mod, KCNQ1 block, KCNQ1 act, hERG protect, KCNK9 block)
CCCn1c2c(c(O)c(C(=O)NC)c1=O)CCCC2	none (no result: KCC2 mod)
S=C1NC2(CCCCC2)N=C1c1ccccc1	KCC2 mod 4.72 | KCC2 secondary inactive | KCC2 bumet counter 0.03 | KCC2 secondary2 inactive | HEK counter1 0.0118 | KCC2 ouabain inconclusive | HEK counter2 0.012
CC(C)c1ccc2[nH]c3c(c2c1)[C@@H]1CCN2C(=O)CCC[C@H](C3)[C@H]12	none (no result: KCC2 mod)
COc1cc(/C=N/Nc2nc(Nc3ccc(C)cc3)nc(-n3nc(C)cc3C)n2)cc(OC)c1OC	none
COc1ccccc1/C=N/NC(=O)CSc1cc(C)nc2ccccc12	none
NNC(=S)Nc1ccccc1Cl	none
CCCOc1ccc(C(F)(F)F)cc1NC(=O)C1CC(=O)N(Cc2ccco2)C1 (stereo not given)	none (no result: KCC2 mod, KCNQ1 block, KCNQ1 act, hERG protect, KCNK9 block)
CC1CCCCN1C(=O)CSc1nnc(Cc2ccccc2)n1C (stereo not given)	KCC2 mod 3.16 | KCC2 secondary inactive | KCC2 bumet counter inactive | KCC2 secondary2 inactive | HEK counter1 inactive | KCC2 ouabain inactive | HEK counter2 inactive
O=C1CN(c2nc(-c3cccs3)nc3sc4c(c23)CCCC4)CCN1	KCC2 mod 16 | KCC2 secondary inactive | KCC2 bumet counter 0.0098 | KCC2 secondary2 inactive | HEK counter1 0.01 | KCC2 ouabain inconclusive | HEK counter2 inactive
CS/C(=C\[N+](=O)[O-])Nc1ccc(OC(F)(F)F)cc1	KCC2 mod -4.2 | KCC2 secondary inactive | KCC2 bumet counter inconclusive | KCC2 secondary2 0.0255 | HEK counter1 inconclusive | KCC2 ouabain 0.0138 | HEK counter2 inactive
COc1ccc(S(=O)(=O)NCCOc2ccccc2)cc1-n1cnnn1	KCC2 mod -3.8 | KCC2 secondary inactive | KCC2 bumet counter inconclusive | KCC2 secondary2 0.025 | HEK counter1 inactive | KCC2 ouabain 0.017 | HEK counter2 inactive
COc1ccc(OCCNc2cc(N3CCOCC3)ccc2[N+](=O)[O-])cc1	KCC2 mod -4.74 | KCC2 secondary inactive | KCC2 bumet counter inactive | KCC2 secondary2 inactive | HEK counter1 inactive | KCC2 ouabain inactive | HEK counter2 inactive
O=C(c1nn2c(C(F)(F)F)cc(-c3ccco3)nc2c1Br)N1CCCc2ccccc21	none (no result: KCC2 mod) | KCC2 secondary inconclusive | KCC2 bumet counter inactive | KCC2 secondary2 0.0247 | HEK counter1 inactive | KCC2 ouabain inconclusive | HEK counter2 inactive
Cc1ccc(-c2nc(SCC(=O)Nc3cc(C)on3)c3c(=O)n(C)c(=O)n(C)c3n2)cc1	none (no result: KCC2 mod)
NC(=S)N=Nc1c(O)n(Cc2ccccc2)c2ccccc12	KCC2 mod 8.8 | KCC2 secondary inactive | KCC2 bumet counter 0.0083 | KCC2 secondary2 inactive | HEK counter1 0.011 | KCC2 ouabain inconclusive | HEK counter2 inconclusive
O=C1Nc2cc(C(=O)NCCN3CCCCCC3)ccc2S/C1=C\c1ccccc1	none (no result: KCC2 mod)
